Experimental data from ChEMBL document CHEMBL4732088, “Identification and optimization of piperlongumine analogues as potential antioxidant and anti-inflammatory agents via activation of Nrf2” (Eur J Med Chem, 2021).
Active and inactive are the calls of the source. The calls are words filed in the database; no cut-off is given here.

How the values were obtained:
[1] = tested on: PC-12; experiment: Protection against 6-OHDA-induced oxidative damage in rat PC12 cells assessed as intracellular ROS level by measuring mean fluorescence intensity at 10 uM pretreated with compound followed by 6-OHDA stimulation by DCFH-DA staining based flow cytometry (reference value: 26327.34); format: functional
[2] = tested on: PC-12; experiment: Protection against 6-OHDA-induced mitochondrial dysfunction in rat PC12 cells assessed as change in mitochondrial membrane potential loss at 5 uM pretreated with compound followed by 6-OHDA addition by JC-1 staining based flow cytometry (reference value: 26.8 %); format: functional
Summary of the method: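 Mitochondrial membrane potential in PC12 cells pretreated with compound (5, 10, 20 μM), then exposed to H₂O₂ (200 μM) or 6-OHDA (150 μM). JC-1 staining, red-to-green fluorescence shift read by flow cytometry. Mean ± SD, n = 3.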

[3] = tested on: PC-12; experiment: Protection against H2O2-induced apoptosis in rat PC12 cells assessed as viable cells at 5 uM incubated for 24 hrs by annexin V FITC/propidium iodide staining based flow cytometry (reference value: 79.3 %); format: functional; details: read-out: Activity
[4] = tested on: PC-12; experiment: Protection against H2O2-induced apoptosis in rat PC12 cells assessed as viable cells at 10 uM incubated for 24 hrs by annexin V FITC/propidium iodide staining based flow cytometry (reference value: 79.3 %); format: functional; details: read-out: Activity
[5] = tested on: PC-12; experiment: Protection against H2O2-induced apoptosis in rat PC12 cells assessed as late apoptotic cells at 10 uM incubated for 24 hrs by annexin V FITC/propidium iodide staining based flow cytometry (reference value: 16.2 %); format: functional
[6] = tested on: PC-12; experiment: Protection against 6-OHDA-induced apoptosis in rat PC12 cells assessed as early apoptotic cells at 5 uM incubated for 24 hrs by annexin V FITC/propidium iodide staining based flow cytometry (reference value: 19.2 %); format: functional
[7] = tested on: PC-12; experiment: Protection against 6-OHDA-induced apoptosis in rat PC12 cells assessed as necrotic cells at 10 uM incubated for 24 hrs by annexin V FITC/propidium iodide staining based flow cytometry (reference value: 1.1 %); format: functional
[8] = tested on: PC-12; experiment: Protection against 6-OHDA-induced apoptosis in rat PC12 cells assessed as early apoptotic cells at 20 uM incubated for 24 hrs by annexin V FITC/propidium iodide staining based flow cytometry (reference value: 19.2 %); format: functional
[9] = tested on: PC-12; experiment: Neuroprotective activity against H2O2-induced apoptosis in rat PC12 cells assessed as reduction in apoptotic nuclei at 5 to 20 uM pretreated with compound followed by H2O2 addition by Hoechst 33342 staining based fluorescence microscopy analysis; format: functional, cell-based; details: dose 5-20 µM
Summary of the method: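 PC12 cells pretreated with compound before H₂O₂ or 6-OHDA; nuclei stained with Hoechst 33342, imaged on a high-content system with phase-contrast views; apoptotic nuclei scored as bright condensed aggregates; n = 3.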

[10] = molecular target: T1, Nuclear factor erythroid 2-related factor 2 (Rattus norvegicus) (UniProt O54968); experiment: Activation of Nrf2 in rat PC12 cells assessed as increase in HO-1 protein level at 20 uM after 12 hrs by Western blot analysis; format: cell-based; details: PC-12, filed as activator
T1 sequence (whole entry): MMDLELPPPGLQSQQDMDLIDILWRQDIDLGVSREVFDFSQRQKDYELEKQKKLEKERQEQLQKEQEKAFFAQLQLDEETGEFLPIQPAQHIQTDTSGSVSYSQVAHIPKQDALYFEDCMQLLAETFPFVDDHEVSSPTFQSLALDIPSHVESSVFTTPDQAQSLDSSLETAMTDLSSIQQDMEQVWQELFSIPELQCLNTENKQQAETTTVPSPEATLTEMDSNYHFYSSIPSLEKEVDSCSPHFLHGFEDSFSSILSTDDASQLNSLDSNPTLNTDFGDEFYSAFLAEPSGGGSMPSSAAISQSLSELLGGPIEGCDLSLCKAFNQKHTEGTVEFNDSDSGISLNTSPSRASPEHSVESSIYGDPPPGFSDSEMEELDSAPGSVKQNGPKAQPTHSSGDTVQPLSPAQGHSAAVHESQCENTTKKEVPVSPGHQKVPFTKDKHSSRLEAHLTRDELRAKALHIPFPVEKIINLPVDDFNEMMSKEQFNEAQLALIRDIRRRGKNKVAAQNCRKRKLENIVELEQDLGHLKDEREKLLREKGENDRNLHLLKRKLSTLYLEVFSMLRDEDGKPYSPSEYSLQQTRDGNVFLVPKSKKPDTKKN

[11] = molecular target: T1, Nuclear factor erythroid 2-related factor 2 (Rattus norvegicus); experiment: Activation of Nrf2 in rat PC12 cells assessed as increase in NQO1 protein level at 20 uM after 24 hrs by Western blot analysis; format: cell-based; details: PC-12, filed as activator
[12] = molecular target: T1, Nuclear factor erythroid 2-related factor 2 (Rattus norvegicus); experiment: Activation of Nrf2 in rat PC12 cells assessed as increase in NQO1 protein level after 24 hrs by Western blot analysis; format: cell-based; details: PC-12, filed as activator, dose 5-20 µM
Summary of the method: (§1)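 PC12 cells treated with compound for 24 h at rising concentrations; NQO1, HO-1, TrxR1, GCLM, GCLC protein detected by Western blot.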

[13] = molecular target: T1, Nuclear factor erythroid 2-related factor 2 (Rattus norvegicus); experiment: Activation of Nrf2 in rat PC12 cells assessed as increase in TrxR1 protein level after 24 hrs by Western blot analysis; format: cell-based; details: PC-12, filed as activator, dose 5-20 µM; summary of the method: as §1
[14] = molecular target: T2, Nuclear factor erythroid 2-related factor 2 (Mus musculus) (UniProt Q60795); experiment: Activation of Nrf2 in mouse BV2 cells assessed as upregulation of Nrf2 protein expression after 24 hrs by Western blot analysis; format: cell-based; details: BV-2, filed as activator, dose 5-20 µM
T2 sequence (whole entry): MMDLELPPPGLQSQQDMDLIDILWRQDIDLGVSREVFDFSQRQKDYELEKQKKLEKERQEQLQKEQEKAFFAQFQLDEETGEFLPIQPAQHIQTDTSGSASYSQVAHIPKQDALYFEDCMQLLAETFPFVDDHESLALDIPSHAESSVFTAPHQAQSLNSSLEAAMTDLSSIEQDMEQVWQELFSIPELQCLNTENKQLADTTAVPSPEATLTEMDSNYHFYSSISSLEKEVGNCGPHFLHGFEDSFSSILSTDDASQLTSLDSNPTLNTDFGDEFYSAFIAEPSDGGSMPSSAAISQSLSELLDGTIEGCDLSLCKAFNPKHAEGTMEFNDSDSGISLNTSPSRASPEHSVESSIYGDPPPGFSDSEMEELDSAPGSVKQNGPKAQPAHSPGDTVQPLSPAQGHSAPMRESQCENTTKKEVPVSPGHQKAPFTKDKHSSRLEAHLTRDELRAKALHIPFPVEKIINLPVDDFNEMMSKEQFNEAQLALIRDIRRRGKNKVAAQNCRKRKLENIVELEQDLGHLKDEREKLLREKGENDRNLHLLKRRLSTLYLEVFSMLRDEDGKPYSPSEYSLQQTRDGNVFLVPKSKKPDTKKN
Summary of the method: (§2)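 BV2 microglia exposed to compound for 24 h over a concentration series; Nrf2, NQO1, HO-1, TrxR1, GCLM and GCLC protein levels read by Western blot.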

[15] = molecular target: T2, Nuclear factor erythroid 2-related factor 2 (Mus musculus); experiment: Activation of Nrf2 in mouse BV2 cells assessed as upregulation of GCLM protein expression after 24 hrs by Western blot analysis; format: cell-based; details: BV-2, filed as activator, dose 5-20 µM; summary of the method: as §2
[16] = Effective permeability of compound by PAMPA-BBB assay; format: ADME; details: read-out: Peff
[17] = tested on: BV-2; experiment: Antiinflammatory activity in mouse BV2 cells transfected with control siRNA assessed as inhibition of LPS-induced IL-6 production at 20 uM pretreated with compound followed by LPS stimulation for 18 hrs

Structure (SMILES): CCN(C)C(=O)N1CCN(C(=O)/C=C/c2ccc(F)cc2)C1=O
- Flu intensity [1]: 12110.88
- Activity [2]: 20.5%
- viability at 5 µM [3]: 84.1%
- viability at 10 µM [4]: 92.4%
- Activity [5]: 5.3%
- Activity [6]: 11.1%
- Activity [7]: 1%
- Activity [8]: 5.2%
- Activity [9]: Active
- Activity [10]: Active
- Activity [11]: Active
- Activity [12]: Dose-dependent effect
- Activity [13]: Dose-dependent effect
- Activity [14]: Dose-dependent effect
- Activity [15]: Dose-dependent effect
- Papp [16]: 6.78 ×10⁻⁶ cm/s
- Activity [17]: Active
